Assay results as given in ChEMBL document CHEMBL1122384, “Synthesis and evaluation of 24-(isopropyl[75Se]seleno)chol-5-en-3 beta-ol” (J Med Chem, 1983).

Tests used:
Rattus norvegicus [1] = assay: Tested for distribution of radioactivity in female rat tissue at 14d ay after intravenous administration in blood; type: ADME, organism-based; conditions: in vivo
How it was run: (§1)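 Female Fischer 344 rats (160–180 g), food and water ad libitum, received 5–10 μCi i.v. via lateral tail vein (1 mL Tween 80–EtOH–saline) under light Et₂O anesthesia. At each time they were anesthetized and decapitated, and organs were rinsed in saline, blotted, weighed and gamma counted. Values are % dose/g, mean and range of 3 rats.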

Rattus norvegicus [2] = assay: Tested for distribution of radioactivity in female rat tissue at 18 hr after intravenous administration in ovaries; type: ADME, organism-based; conditions: in vivo; how it was run: as §1
Rattus norvegicus [3] = assay: Tested for distribution of radioactivity in female rat tissue at 14d ay after intravenous administration in kidney; type: ADME, organism-based; conditions: in vivo; how it was run: as §1
Rattus norvegicus [4] = assay: Tested for distribution of radioactivity in female rat tissue at 3 day after intravenous administration in ovaries; type: ADME, organism-based; conditions: in vivo, 72 h; how it was run: as §1
Rattus norvegicus [5] = assay: Tested for distribution of radioactivity in female rat tissue at 6 hr after intravenous administration in ovaries; type: ADME, organism-based; conditions: in vivo
How it was run: (§2)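 Female Fischer 344 rats (160–180 g), food and water ad libitum. Se-75-labeled steroid dissolved in EtOH, formulated in Tween 80–EtOH–saline; 5–10 μCi in 1 mL injected into a lateral tail vein under light Et₂O anesthesia. At each time point, 3 rats killed by decapitation under Et₂O. Organs rinsed with saline, blotted, weighed and gamma counted. Values are % dose/g, mean and range.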

Rattus norvegicus [6] = assay: Tested for distribution of radioactivity in female rat tissue at 7 day after intravenous administration in liver; type: ADME, organism-based; conditions: in vivo, 168 h; how it was run: as §2
Rattus norvegicus [7] = assay: Tested for distribution of radioactivity in female rat tissue at 6 hr after intravenous administration in adrenal; type: ADME, organism-based; conditions: in vivo; how it was run: as §1
[8] = Adrenal/Tissue ratio calculated from percent dose per gram of tissue determined after 1 day intravenous administration from lung; type: functional
How it was run: (§3)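 Female Fischer 344 rats (160–180 g), fed ad libitum. Steroid dissolved in EtOH, formulated in Tween 80–EtOH–saline, 5–10 μCi in 1 mL given into a lateral tail vein under light Et₂O anesthesia. Organs removed 1 day post-injection, rinsed, blotted, weighed and gamma counted, 3 rats per time point. Ratios taken from adrenal vs tissue % dose/g.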

Rattus norvegicus [9] = assay: Tested for distribution of radioactivity in female rat tissue at 24 hr r after intravenous administration in adrenal; type: ADME, organism-based; conditions: in vivo; how it was run: as §1
Rattus norvegicus [10] = assay: Tested for distribution of radioactivity in female rat tissue at 7 day after intravenous administration in ovaries; type: ADME, organism-based; conditions: in vivo, 168 h; how it was run: as §2
Rattus norvegicus [11] = assay: Tested for distribution of radioactivity in female rat tissue at 6 hr after intravenous administration in blood; type: ADME, organism-based; conditions: in vivo; how it was run: as §1
Rattus norvegicus [12] = assay: Tested for distribution of radioactivity in female rat tissue at 3 day after intravenous administration in blood; type: ADME, organism-based; conditions: in vivo, 72 h; how it was run: as §1
Homo sapiens = species: Homo sapiens; assay: Adsorbed radiation dose value was calculated to human pancreas; type: functional
How it was run: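 Human absorbed radiation dose estimated by the standard MIRD method from rat tissue distribution (% dose/g, 1 h–21 days) and excretion data. Excretion came from three individually caged female rats, with urine and feces collected daily over 21 days.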

Rattus norvegicus [13] = assay: Tested for distribution of radioactivity in female rat tissue at 3 day after intravenous administration in adrenal; type: ADME, organism-based; conditions: in vivo, 72 h; how it was run: as §1
Rattus norvegicus [14] = assay: Tested for distribution of radioactivity in female rat tissue at 1 hr after intravenous administration in adrenal; type: ADME, organism-based; conditions: in vivo; how it was run: as §1
Rattus norvegicus [15] = assay: Tested for distribution of radioactivity in female rat tissue at 21 day after intravenous administration in adrenal; type: ADME, organism-based; conditions: in vivo, 504 h; how it was run: as §1
Rattus norvegicus [16] = assay: Tested for distribution of radioactivity in female rat tissue at 18 hr after intravenous administration in blood; type: ADME, organism-based; conditions: in vivo; how it was run: as §1
Rattus norvegicus [17] = assay: Tested for distribution of radioactivity in female rat tissue at 7 day after intravenous administration in kidney; type: ADME, organism-based; conditions: in vivo, 168 h; how it was run: as §2
Rattus norvegicus [18] = assay: Tested for distribution of radioactivity in female rat tissue at 24 hr r after intravenous administration in liver; type: ADME, organism-based; conditions: in vivo; how it was run: as §1
Rattus norvegicus [19] = assay: Tested for distribution of radioactivity in female rat tissue at 3 day after intravenous administration in liver; type: ADME, organism-based; conditions: in vivo, 72 h; how it was run: as §1
[20] = Adrenal/Tissue ratio calculated from percent dose per gram of tissue determined after 1 day intravenous administration from blood; type: functional; how it was run: as §3
Rattus norvegicus [21] = assay: Tested for distribution of radioactivity in female rat tissue at 24 hr r after intravenous administration in kidney; type: ADME, organism-based; conditions: in vivo; how it was run: as §1
Rattus norvegicus [22] = assay: Tested for distribution of radioactivity in female rat tissue at 3 day after intravenous administration in kidney; type: ADME, organism-based; conditions: in vivo, 72 h; how it was run: as §1
Rattus norvegicus [23] = assay: Tested for distribution of radioactivity in female rat tissue at 1 hr after intravenous administration in ovaries; type: ADME, organism-based; conditions: in vivo; how it was run: as §1
[24] = Adrenal/Tissue ratio calculated from percent dose per gram of tissue determined after 1 day intravenous administration from ovaries; type: functional; how it was run: as §3
Rattus norvegicus [25] = assay: Tested for distribution of radioactivity in female rat tissue at 21 day after intravenous administration in ovaries; type: ADME, organism-based; conditions: in vivo, 504 h; how it was run: as §1
Rattus norvegicus [26] = assay: Tested for distribution of radioactivity in female rat tissue at 21 day after intravenous administration in kidney; type: ADME, organism-based; conditions: in vivo, 504 h; how it was run: as §1
Rattus norvegicus [27] = assay: Tested for distribution of radioactivity in female rat tissue at 14d ay after intravenous administration in ovaries; type: ADME, organism-based; conditions: in vivo; how it was run: as §1

Dose/g (Rattus norvegicus [1]): 0.16%
Dose/g (Rattus norvegicus [2]): 6.12%
Dose/g (Rattus norvegicus [3]): 0.91%
Dose/g (Rattus norvegicus [4]): 3.81%
Dose/g (Rattus norvegicus [5]): 4.95%
Dose/g (Rattus norvegicus [6]): 0.68%
Dose/g (Rattus norvegicus [7]): 35.61%
Dose/g (Rattus norvegicus [9]): 47.75%
Dose/g (Rattus norvegicus [10]): 3.82%
Dose/g (Rattus norvegicus [11]): 2.08%
Dose/g (Rattus norvegicus [12]): 0.38%
Dose/g (Rattus norvegicus [13]): 32.32%
Dose/g (Rattus norvegicus [14]): 15.65%
Dose/g (Rattus norvegicus [15]): 15.22%
Dose/g (Rattus norvegicus [16]): 1%
Dose/g (Rattus norvegicus [17]): 1.34%
Dose/g (Rattus norvegicus [18]): 1.76%
Dose/g (Rattus norvegicus [19]): 0.99%
Dose/g (Rattus norvegicus [21]): 1.59%
Dose/g (Rattus norvegicus [22]): 1.48%
Dose/g (Rattus norvegicus [23]): 2.24%
Dose/g (Rattus norvegicus [25]): 2.52%
Dose/g (Rattus norvegicus [26]): 0.64%
Dose/g (Rattus norvegicus [27]): 2.83%
SMILES: CC(C)[Se]CCC[C@H](C)[C@H]1CC[C@H]2[C@@H]3CC=C4C[C@@H](O)CC[C@]4(C)[C@H]3CC[C@]12C
Ratio [8]: 10.9
Dose (Homo sapiens): 3.4 rd mCi-1
Ratio [20]: 67.3
Ratio [24]: 9
